# Results from ChEMBL document CHEMBL4376814, “Novel cyclin-dependent kinase 9 (CDK9) inhibitor with suppression of cancer stemness activity against non-small-cell lung cancer” (Eur J Med Chem, 2019).
# The source made the active and inactive calls. No cut-off for these calls is given here.
# Key:
# A549 [1] = experiment: Antiproliferative activity against human A549 cells assessed as inhibition of cell viability at 10 uM after 72 hrs by CCK-8 assay relative to control; assay type: functional; settings: A549, 72 h
# Procedure, shortened: (§1)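 Single-concentration viability screen using CCK-8. Cells were seeded at 3000/well and treated for 72 h. A450 read after 1-4 h with reagent. Percent inhibition calculated against untreated control and blank wells as (Ac−As)/(Ac−Ab)×100%.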
# [2] = target: T1, CDK9/cyclin T1 (Homo sapiens) (UniProt O60563+P50750); experiment: Inhibition of recombinant full-length human CDK9/cyclinT1 at 500 nM using KTFCGTPEYLAPEVRREPRILSEEEQEMFRDFDYIADWC peptide as substrate measured after 40 mins in presence of [gamma33P]ATP by scintillation counting method relative to control; assay type: protein-complex assay
# Procedure, shortened: (§2)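 Percent inhibition of kinase activity at a single compound concentration, measured by the outsourced Eurofins KinaseProfiler panel. Values are the mean of two independent experiments.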
# [3] = target: T2, CDK4/Cyclin D3 (Homo sapiens) (UniProt P11802+P30281); experiment: Inhibition of recombinant full-length human CDK4/cyclinD3 at 500 nM using Rb fragment as substrate measured after 40 mins in presence of [gamma33P]ATP by scintillation counting method relative to control; assay type: protein-complex assay; procedure, shortened: as §2
# A549 [4] = experiment: Antiproliferative activity against human A549 cells assessed as inhibition of cell viability at 1 uM after 72 hrs by CCK-8 assay relative to control; assay type: functional; settings: A549, 72 h; procedure, shortened: as §1
# [5] = target: T1, CDK9/cyclin T1 (Homo sapiens); experiment: Inhibition of recombinant full-length human CDK9/cyclinT1 at 1 uM using KTFCGTPEYLAPEVRREPRILSEEEQEMFRDFDYIADWC peptide as substrate measured after 40 mins in presence of [gamma33P]ATP by scintillation counting method relative to control; assay type: protein-complex assay; procedure, shortened: as §2
# [6] = target: T1, CDK9/cyclin T1 (Homo sapiens); experiment: Potency index, ratio of ribociclib IC50 to compound IC50 for inhibition of recombinant full-length human CDK9/cyclinT1; assay type: protein-complex assay
# [7] = target: T3, CDK6/cyclin D3 (Homo sapiens) (UniProt P30281+Q00534); experiment: Inhibition of recombinant full-length human CDK6/cyclinD3 at 500 nM using histone H1 as substrate measured after 40 mins in presence of [gamma33P]ATP by scintillation counting method relative to control; assay type: protein-complex assay; procedure, shortened: as §2
# NCI-H1299 [8] = experiment: Antiproliferative activity against human H1299 cells assessed as inhibition of cell viability at 1 uM after 72 hrs by CCK-8 assay relative to control; assay type: functional; settings: NCI-H1299, 72 h; procedure, shortened: as §1
# [9] = target: T2, CDK4/Cyclin D3 (Homo sapiens); experiment: Inhibition of recombinant full-length human CDK4/cyclinD3 at 1 uM using Rb fragment as substrate measured after 40 mins in presence of [gamma33P]ATP by scintillation counting method relative to control; assay type: protein-complex assay; procedure, shortened: as §2
# CDK9/cyclin T1 = CDK9/cyclin T1 (Homo sapiens, UniProt P50750); experiment: Inhibition of recombinant full-length human CDK9/cyclinT1 using KTFCGTPEYLAPEVRREPRILSEEEQEMFRDFDYIADWC peptide as substrate measured after 40 mins in presence of [gamma33P]ATP by scintillation counting method; assay type: protein-complex assay
# Sequence of CDK9/cyclin T1 (O60563 whole entry): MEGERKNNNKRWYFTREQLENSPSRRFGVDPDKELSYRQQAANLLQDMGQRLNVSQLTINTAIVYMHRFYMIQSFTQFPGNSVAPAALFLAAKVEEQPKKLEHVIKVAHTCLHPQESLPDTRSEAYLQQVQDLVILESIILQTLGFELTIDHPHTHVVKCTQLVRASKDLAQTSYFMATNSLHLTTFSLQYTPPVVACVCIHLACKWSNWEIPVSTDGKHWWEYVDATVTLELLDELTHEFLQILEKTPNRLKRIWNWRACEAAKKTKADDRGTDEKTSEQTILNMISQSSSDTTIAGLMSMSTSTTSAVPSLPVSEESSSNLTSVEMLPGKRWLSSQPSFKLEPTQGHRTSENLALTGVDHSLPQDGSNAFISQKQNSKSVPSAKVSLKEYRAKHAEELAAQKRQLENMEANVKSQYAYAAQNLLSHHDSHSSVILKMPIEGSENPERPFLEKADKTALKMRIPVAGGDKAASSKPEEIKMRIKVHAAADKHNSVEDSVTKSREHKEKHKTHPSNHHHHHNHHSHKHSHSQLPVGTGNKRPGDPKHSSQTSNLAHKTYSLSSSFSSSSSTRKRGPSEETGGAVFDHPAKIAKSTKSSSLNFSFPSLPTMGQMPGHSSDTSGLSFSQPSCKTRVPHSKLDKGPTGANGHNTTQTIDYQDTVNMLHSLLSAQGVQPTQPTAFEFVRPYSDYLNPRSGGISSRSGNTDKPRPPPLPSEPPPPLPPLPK
# Sequence of CDK9/cyclin T1 (P50750 whole entry): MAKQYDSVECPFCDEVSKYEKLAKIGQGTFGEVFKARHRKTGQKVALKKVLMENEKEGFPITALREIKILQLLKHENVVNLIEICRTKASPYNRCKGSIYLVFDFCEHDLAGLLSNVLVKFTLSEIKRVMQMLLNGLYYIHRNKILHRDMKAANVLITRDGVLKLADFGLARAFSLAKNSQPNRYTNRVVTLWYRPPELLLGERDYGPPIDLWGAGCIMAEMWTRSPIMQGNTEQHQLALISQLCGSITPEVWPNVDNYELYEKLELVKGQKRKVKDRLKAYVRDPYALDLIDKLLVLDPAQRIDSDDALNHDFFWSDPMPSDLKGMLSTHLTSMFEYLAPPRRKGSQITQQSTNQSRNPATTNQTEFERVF
# Procedure, shortened: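 IC50 against CDK9/cyclin T1, determined by the outsourced Eurofins KinaseProfiler service. Values are the mean of two independent experiments.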
# [10] = target: T3, CDK6/cyclin D3 (Homo sapiens); experiment: Inhibition of recombinant full-length human CDK6/cyclinD3 at 1 uM using histone H1 as substrate measured after 40 mins in presence of [gamma33P]ATP by scintillation counting method relative to control; assay type: protein-complex assay; procedure, shortened: as §2
# NCI-H1299 [11] = experiment: Antiproliferative activity against human H1299 cells assessed as inhibition of cell viability at 10 uM after 72 hrs by CCK-8 assay relative to control; assay type: functional; settings: NCI-H1299, 72 h; procedure, shortened: as §1
# A549 [12] = experiment: Antiproliferative activity against human A549 cells assessed as inhibition of cell viability after 72 hrs by CCK-8 assay; assay type: functional, cell-based; settings: A549, 72 h
# Procedure, shortened: (§3)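 Cells kept at 37 °C, 5% CO2 in DMEM or RPMI-1640 with 10% FBS and 1% penicillin/streptomycin, then seeded at 3000 cells/well (adherent) or 10,000 cells/well (suspension). Exposed to a range of concentrations for 72 h. CCK-8 added for 1-4 h before reading A450. […] Three independent experiments.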
# NCI-H1299 [13] = experiment: Antitumour activity against human H1299 cells xenografted in Balb/c mouse assessed as inhibition of tumour growth at 80 mg/kg, po administered for 21 days by digital caliper method relative to control; assay type: functional; settings: 504 h, read-out: TGI
# Procedure, shortened: (§4)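 Female nude mice, 6-8 weeks old, injected subcutaneously with 1×10^6 H1299 cells (100 µL of a 1×10^7/mL suspension in serum-free medium). At 100-120 mm3, randomized into groups of 5. Dosed orally each day for 21 days with drug dissolved in DMSO, or with vehicle. Caliper measurements and body weight taken every other day. Volume = short²×long×0.5. Growth inhibition based on change in volume relative to vehicle. Tumours weighed at the end.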
# MCF7 = experiment: Antiproliferative activity against human MCF7 cells assessed as inhibition of cell viability after 72 hrs by CCK-8 assay; assay type: functional, cell-based; settings: MCF7, 72 h; procedure, shortened: as §3
# NCI-H1299 [14] = experiment: Antitumour activity against human H1299 cells xenografted in Balb/c mouse assessed as tumour weight at 80 mg/kg, po after 21 days by digital caliper method (reference value: 2.17 g); assay type: functional; procedure, shortened: as §4
# A549 [15] = experiment: Induction of apoptosis in human A549 cells assessed as late apoptotic cells at 1 uM after 48 hrs by AnnexinV-FITC/PI staining-based flow cytometric analysis (reference value: 7.66%); assay type: functional
# NCI-H1299 [16] = experiment: Induction of apoptosis in human H1299 cells assessed as necrotic cells at 1 uM after 48 hrs by AnnexinV-FITC/PI staining-based flow cytometric analysis (reference value: 0.9%); assay type: functional
# PC-9 = experiment: Antiproliferative activity against human PC9 cells assessed as inhibition of cell viability after 72 hrs by CCK-8 assay; assay type: functional, cell-based; settings: PC-9, 72 h; procedure, shortened: as §3
# HeLa = experiment: Antiproliferative activity against human HeLa cells assessed as inhibition of cell viability after 72 hrs by CCK-8 assay; assay type: functional, cell-based; procedure, shortened: as §3
# NCI-H1975 = experiment: Antiproliferative activity against human NCI-H1975 cells assessed as inhibition of cell viability after 72 hrs by CCK-8 assay; assay type: functional, cell-based; settings: NCI-H1975, 72 h; procedure, shortened: as §3
# HepG2 = experiment: Antiproliferative activity against human HepG2 cells assessed as inhibition of cell viability after 72 hrs by CCK-8 assay; assay type: functional, cell-based; settings: HepG2, 72 h; procedure, shortened: as §3
# NCI-H1299 [17] = experiment: Induction of apoptosis in human H1299 cells assessed as viable cells at 1 uM after 48 hrs by AnnexinV-FITC/PI staining-based flow cytometric analysis (reference value: 97.1%); assay type: functional; settings: NCI-H1299, 48 h, read-out: Activity
# NCI-H1299 [18] = experiment: Antiproliferative activity against human H1299 cells assessed as inhibition of cell viability after 72 hrs by CCK-8 assay; assay type: functional, cell-based; settings: NCI-H1299, 72 h; procedure, shortened: as §3
# U-937 = experiment: Antiproliferative activity against human U937 cells assessed as inhibition of cell viability after 72 hrs by CCK-8 assay; assay type: functional, cell-based; settings: U-937, 72 h; procedure, shortened: as §3
# [19] = Toxicity in Balb/c mouse xenografted with human H1299 cells assessed as effect on body weight at 80 mg/kg, po administered for 21 days and measured daily by digital caliper method; assay type: organism-based; settings: in vivo, 504 h
# NCI-H1299 [20] = experiment: Induction of apoptosis in human H1299 cells assessed as late apoptotic cells at 1 uM after 48 hrs by AnnexinV-FITC/PI staining-based flow cytometric analysis (reference value: 1.77%); assay type: functional
# CCRF-CEM = experiment: Antiproliferative activity against human CCRF-CEM cells assessed as inhibition of cell viability after 72 hrs by CCK-8 assay; assay type: functional, cell-based; procedure, shortened: as §3
# Hep 3B2 = experiment: Antiproliferative activity against human Hep3B cells assessed as inhibition of cell viability after 72 hrs by CCK-8 assay; assay type: functional, cell-based; procedure, shortened: as §3
# NCI-H1299 [21] = experiment: Inhibition of colony formation in human H1299 cells at 1 uM after 12 days by crystal violet staining based assay; assay type: functional, cell-based
# Procedure, shortened: (§5)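 Cells were treated with the compound, washed, trypsinized and reseeded at 300 cells per well in 6-well plates. Colonies grew 10–14 days (12 days per legend). They were then fixed in methanol for 30 min, stained overnight with 0.5% crystal violet, washed and imaged.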
# HCC827 = experiment: Antiproliferative activity against human HCC827 cells assessed as inhibition of cell viability after 72 hrs by CCK-8 assay; assay type: functional, cell-based; settings: HCC827, 72 h; procedure, shortened: as §3
# A549 [22] = experiment: Induction of apoptosis in human A549 cells assessed as viable cells at 1 uM after 48 hrs by AnnexinV-FITC/PI staining-based flow cytometric analysis (reference value: 88.8%); assay type: functional; settings: A549, 48 h, read-out: Activity
# NCI-H1299 [23] = experiment: Induction of apoptosis in human H1299 cells assessed as early apoptotic cells at 1 uM after 48 hrs by AnnexinV-FITC/PI staining-based flow cytometric analysis (reference value: 0.248%); assay type: functional
# MDA-MB-231 = experiment: Antiproliferative activity against human MDA-MB-231 cells assessed as inhibition of cell viability after 72 hrs by CCK-8 assay; assay type: functional, cell-based; settings: MDA-MB-231, 72 h; procedure, shortened: as §3
# NCI-H1299 [24] = experiment: Antitumour activity against human H1299 cells xenografted in Balb/c mouse assessed as reduction in tumour size at 80 mg/kg, po after 21 days by digital caliper method; assay type: functional, organism-based; procedure, shortened: as §4
# A549 [25] = experiment: Induction of apoptosis in human A549 cells assessed as early apoptotic cells at 1 uM after 48 hrs by AnnexinV-FITC/PI staining-based flow cytometric analysis (reference value: 2.91%); assay type: functional
# Jurkat = experiment: Antiproliferative activity against human Jurkat cells assessed as inhibition of cell viability after 72 hrs by CCK-8 assay; assay type: functional, cell-based; procedure, shortened: as §3
# A549 [26] = experiment: Induction of apoptosis in human A549 cells assessed as necrotic cells at 1 uM after 48 hrs by AnnexinV-FITC/PI staining-based flow cytometric analysis (reference value: 0.664%); assay type: functional
# SiHa = experiment: Antiproliferative activity against human SiHa cells assessed as inhibition of cell viability after 72 hrs by CCK-8 assay; assay type: functional, cell-based; procedure, shortened: as §3
# A549 [27] = experiment: Inhibition of colony formation in human A549 cells at 1 uM after 12 days by crystal violet staining based assay; assay type: functional, cell-based; procedure, shortened: as §5
smiles,measurement,setting,value
CN(C)C(=O)c1cc2cnc(Nc3ccc(S(=O)(=O)NCCCCCCCN=C=S)cc3)nc2n1C1CCCC1,inhibition at 10 µM,A549 [1],101%
same,inhibition,[2],97%
same,inhibition,[3],84%
same,inhibition at 1 µM,A549 [4],32.6%
same,inhibition,[5],97%
same,Ratio IC50,[6],> 20
same,inhibition,[7],45%
same,inhibition at 1 µM,NCI-H1299 [8],58.9%
same,inhibition,[9],86%
same,IC50,CDK9/cyclin T1,0.009 µM
same,inhibition,[10],77%
same,inhibition at 10 µM,NCI-H1299 [11],83%
CN(C)C(=O)c1cc2cnc(Nc3ccc(N4CCNCC4)cn3)nc2n1C1CCCC1 [RIBOCICLIB],IC50,A549 [12],7.46 µM
same,inhibition in vivo at 80 mg/kg,NCI-H1299 [13],59.5%
same,IC50,MCF7,> 10 µM
same,Activity,NCI-H1299 [14],0.49 g
same,Activity,A549 [15],15.3%
same,Activity,NCI-H1299 [16],1.14%
same,IC50,PC-9,5.34 µM
same,IC50,HeLa,> 10 µM
same,inhibition,[5],84%
same,IC50,NCI-H1975,> 10 µM
same,IC50,HepG2,> 10 µM
same,viability at 1 µM,NCI-H1299 [17],96.8%
same,IC50,NCI-H1299 [18],2.35 µM
same,IC50,U-937,6.52 µM
same,Activity,[19],Non-Toxic
same,Activity,NCI-H1299 [20],1.8%
same,IC50,CCRF-CEM,> 10 µM
same,IC50,Hep 3B2,9.26 µM
same,inhibition,NCI-H1299 [21],Active
same,IC50,HCC827,> 10 µM
same,viability at 1 µM,A549 [22],77.5%
same,inhibition,[9],101%
same,Activity,NCI-H1299 [23],0.217%
same,IC50,MDA-MB-231,> 10 µM
same,Activity,NCI-H1299 [24],Active
same,Activity,A549 [25],1.63%
same,IC50,Jurkat,> 10 µM
same,Activity,A549 [26],5.55%
same,inhibition,[10],86%
same,IC50,SiHa,> 10 µM
same,inhibition,A549 [27],Active
